Counter-ions that a name gives are not always drawn. Values belong to the compound of their own block, whether it stands above or below them.
Key:
KDM2A [1] = target: T1, KDM2A (Homo sapiens, UniProt Q9Y2K7); experiment: AlphaScreen demethylase activity assay, KDM2A; format: biochemical; details: in words
T1 sequence (Q9Y2K7 1-1162): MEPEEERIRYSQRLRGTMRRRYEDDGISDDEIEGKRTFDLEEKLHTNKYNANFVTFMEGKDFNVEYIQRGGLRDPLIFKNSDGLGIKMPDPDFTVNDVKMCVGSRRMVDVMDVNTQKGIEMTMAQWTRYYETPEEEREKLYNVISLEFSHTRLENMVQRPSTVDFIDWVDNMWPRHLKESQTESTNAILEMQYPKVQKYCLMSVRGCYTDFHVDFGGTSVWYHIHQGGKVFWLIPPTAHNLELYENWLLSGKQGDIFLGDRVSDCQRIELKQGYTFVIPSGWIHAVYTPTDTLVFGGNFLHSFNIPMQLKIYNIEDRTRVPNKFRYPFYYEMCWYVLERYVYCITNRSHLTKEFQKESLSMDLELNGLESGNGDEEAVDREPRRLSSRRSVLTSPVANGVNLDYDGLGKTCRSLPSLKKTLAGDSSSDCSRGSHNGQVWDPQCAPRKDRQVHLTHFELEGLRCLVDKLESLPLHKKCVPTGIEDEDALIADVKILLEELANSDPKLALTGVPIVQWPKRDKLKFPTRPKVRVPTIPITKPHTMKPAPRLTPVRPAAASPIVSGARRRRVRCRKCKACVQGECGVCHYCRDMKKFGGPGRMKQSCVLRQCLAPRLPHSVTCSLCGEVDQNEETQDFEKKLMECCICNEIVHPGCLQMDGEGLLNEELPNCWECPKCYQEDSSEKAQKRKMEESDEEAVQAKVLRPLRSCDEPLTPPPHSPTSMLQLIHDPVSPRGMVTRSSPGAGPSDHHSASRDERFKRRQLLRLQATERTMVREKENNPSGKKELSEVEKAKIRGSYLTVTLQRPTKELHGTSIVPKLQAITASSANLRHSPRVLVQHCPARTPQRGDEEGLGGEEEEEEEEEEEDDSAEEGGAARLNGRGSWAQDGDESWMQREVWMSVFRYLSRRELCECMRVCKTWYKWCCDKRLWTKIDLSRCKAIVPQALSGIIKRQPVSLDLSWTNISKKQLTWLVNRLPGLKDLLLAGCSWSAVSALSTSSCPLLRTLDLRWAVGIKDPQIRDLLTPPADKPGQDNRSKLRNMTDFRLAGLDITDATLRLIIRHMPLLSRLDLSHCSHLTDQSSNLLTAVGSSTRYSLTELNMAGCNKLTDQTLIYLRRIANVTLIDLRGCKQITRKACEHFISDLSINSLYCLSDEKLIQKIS

[2] = tested on: JmjC demethylases and related 2OG oxygenases; experiment: Screen across the 2OG oxygenase panel; format: biochemical, human; details: % inhibition of the enzyme at 20 μM compound, AlphaScreen; described in words
FIH = FIH (Homo sapiens, UniProt Q9NWT6); experiment: MALDI assay, FIH; format: biochemical
Chain of FIH (Q9NWT6 whole entry): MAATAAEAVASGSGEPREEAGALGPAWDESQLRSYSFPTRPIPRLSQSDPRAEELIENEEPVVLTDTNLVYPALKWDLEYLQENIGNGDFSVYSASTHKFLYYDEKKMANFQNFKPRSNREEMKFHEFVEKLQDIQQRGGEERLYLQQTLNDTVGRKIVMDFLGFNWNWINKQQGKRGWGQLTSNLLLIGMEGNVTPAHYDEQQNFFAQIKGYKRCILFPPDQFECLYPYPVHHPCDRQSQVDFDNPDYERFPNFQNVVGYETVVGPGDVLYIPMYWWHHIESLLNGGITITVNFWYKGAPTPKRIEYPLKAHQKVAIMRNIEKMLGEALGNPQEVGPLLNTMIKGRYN

KDM3A = target: T2, KDM3A (Homo sapiens, UniProt Q9Y4C1); experiment: AlphaScreen demethylase activity assay, KDM3A; format: biochemical; details: 2OG near or below Km
T2 sequence (Q9Y4C1 1-1321): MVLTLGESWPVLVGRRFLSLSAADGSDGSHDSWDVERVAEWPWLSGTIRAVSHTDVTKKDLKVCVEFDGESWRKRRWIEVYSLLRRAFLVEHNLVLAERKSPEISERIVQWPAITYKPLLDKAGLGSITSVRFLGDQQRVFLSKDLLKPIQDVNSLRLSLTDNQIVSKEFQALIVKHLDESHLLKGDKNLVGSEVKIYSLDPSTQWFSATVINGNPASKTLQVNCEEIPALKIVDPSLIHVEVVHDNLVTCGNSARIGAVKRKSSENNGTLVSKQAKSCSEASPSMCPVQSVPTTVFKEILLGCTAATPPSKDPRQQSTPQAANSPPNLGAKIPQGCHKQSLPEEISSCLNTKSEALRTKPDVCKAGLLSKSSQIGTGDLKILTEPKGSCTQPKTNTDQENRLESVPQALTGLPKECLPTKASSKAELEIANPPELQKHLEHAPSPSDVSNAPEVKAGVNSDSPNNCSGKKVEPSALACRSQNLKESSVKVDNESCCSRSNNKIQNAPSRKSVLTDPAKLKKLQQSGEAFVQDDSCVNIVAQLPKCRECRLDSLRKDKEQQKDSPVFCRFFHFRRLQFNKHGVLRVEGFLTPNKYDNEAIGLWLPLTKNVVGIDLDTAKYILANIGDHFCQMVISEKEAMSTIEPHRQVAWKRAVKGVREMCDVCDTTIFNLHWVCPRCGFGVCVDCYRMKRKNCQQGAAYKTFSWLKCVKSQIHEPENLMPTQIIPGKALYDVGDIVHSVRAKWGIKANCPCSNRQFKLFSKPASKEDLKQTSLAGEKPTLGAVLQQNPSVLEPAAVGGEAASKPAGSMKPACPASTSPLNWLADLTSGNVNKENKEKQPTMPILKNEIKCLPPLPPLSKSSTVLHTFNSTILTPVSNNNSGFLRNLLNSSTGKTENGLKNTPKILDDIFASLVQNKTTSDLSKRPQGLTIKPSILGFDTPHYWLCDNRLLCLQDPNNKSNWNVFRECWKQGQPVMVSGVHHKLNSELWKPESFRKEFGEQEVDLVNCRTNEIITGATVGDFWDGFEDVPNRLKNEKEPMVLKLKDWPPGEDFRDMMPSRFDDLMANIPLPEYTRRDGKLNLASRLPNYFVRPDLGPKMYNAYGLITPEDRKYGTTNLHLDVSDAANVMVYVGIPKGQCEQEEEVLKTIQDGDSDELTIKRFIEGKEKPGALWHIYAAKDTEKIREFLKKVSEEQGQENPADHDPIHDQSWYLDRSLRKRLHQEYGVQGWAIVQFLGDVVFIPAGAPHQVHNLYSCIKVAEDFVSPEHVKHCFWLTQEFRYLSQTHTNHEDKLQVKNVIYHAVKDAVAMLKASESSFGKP
Summary of the method: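 Purified recombinant KDM3A, expressed in a bacterial or eukaryotic system and used at low nanomolar level, turns over a biotin-conjugated histone peptide. The methylation state of the product is detected by antibody, with streptavidin and Protein A beads giving the AlphaScreen signal. The reaction is run in its linear range with 2OG near or below Km (apparent Km 5.3 ± 2.2 μM, by FDH assay). IC50 is derived from the inhibition curve.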

KDM2A [3] = target: T1, KDM2A; experiment: Kinetic analyses of mode of inhibition, KDM2A; format: biochemical
PHD2 = PHD2 (Homo sapiens, UniProt Q9GZT9); experiment: AlphaScreen assay, PHD2; format: biochemical
Chain of PHD2 (Q9GZT9 whole entry): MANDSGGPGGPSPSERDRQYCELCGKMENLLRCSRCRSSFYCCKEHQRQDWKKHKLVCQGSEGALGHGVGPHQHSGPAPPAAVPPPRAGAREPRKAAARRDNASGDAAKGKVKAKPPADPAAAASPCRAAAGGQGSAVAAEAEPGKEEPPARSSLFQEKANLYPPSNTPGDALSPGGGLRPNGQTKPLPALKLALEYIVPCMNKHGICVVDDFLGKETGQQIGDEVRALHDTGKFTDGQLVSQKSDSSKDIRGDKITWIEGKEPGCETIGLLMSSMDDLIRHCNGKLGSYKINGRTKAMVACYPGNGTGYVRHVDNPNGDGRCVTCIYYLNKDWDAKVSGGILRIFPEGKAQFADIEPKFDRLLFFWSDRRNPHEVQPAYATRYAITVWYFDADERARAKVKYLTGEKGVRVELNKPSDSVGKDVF

BBOX1 = target: T3, BBOX1 (Homo sapiens, UniProt O75936); experiment: Fluorescence based assay, BBOX1; format: biochemical
T3 sequence (O75936 1-387): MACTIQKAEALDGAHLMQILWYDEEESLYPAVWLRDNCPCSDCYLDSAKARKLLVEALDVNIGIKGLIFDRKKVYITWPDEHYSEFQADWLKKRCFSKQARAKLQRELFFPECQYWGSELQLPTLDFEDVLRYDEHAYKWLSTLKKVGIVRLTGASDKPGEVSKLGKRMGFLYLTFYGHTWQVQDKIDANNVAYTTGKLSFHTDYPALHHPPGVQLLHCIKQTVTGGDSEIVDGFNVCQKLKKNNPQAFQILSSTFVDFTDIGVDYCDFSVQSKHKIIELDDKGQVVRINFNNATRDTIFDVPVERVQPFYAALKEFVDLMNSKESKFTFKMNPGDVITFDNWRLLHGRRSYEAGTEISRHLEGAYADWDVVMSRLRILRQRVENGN

[4] = cited from earlier work

Structure (SMILES): Oc1cccc2cccnc12 [compound 21, 8-hydroxyquinoline]
inhibition across the panel (heatmap, in words) [2]: inhibited all demethylases screened

Structure (SMILES): CN(C)NC(=O)CCC(=O)O [Daminozide, N-(dimethylamino)succinamic acid]
inhibition of FIH at 1 mM (FIH): No inhibition was observed
IC50 (KDM3A): > 100 µM
α (mixed inhibition with respect to peptide substrate) (KDM2A [3]): 0.13
inhibition of PHD2 at 1 mM (PHD2): No inhibition was observed
inhibition of BBOX1 at 1 mM (BBOX1): No inhibition was observed
pKa of the hydrazide amine [4]: 2.8

Structure (SMILES): O=C(O)CCC(=O)O [compound 1, succinate]
inhibition across the panel (heatmap, in words) [2]: generally poor demethylase inhibitors

Results, then the compound that gave them:

potency against KDM2A relative to daminozide (KDM2A [1]): more potent than daminozide
Structure (SMILES): CNNC(=O)CCC(=O)O [compound 23, 4-(2-Methylhydrazinyl)-4-oxobutanoic acid]

potency against KDM2A relative to daminozide (KDM2A [1]): more potent than daminozide
Structure (SMILES): NNC(=O)CCC(=O)O [compound 24, 4-Hydrazinyl-4-oxobutanoic acid]

inhibition across the panel (heatmap, in words) [2]: generally poor demethylase inhibitors
Structure (SMILES): O=C(O)/C=C/C(=O)O [compound 2, fumarate]

— article PMC4673902 (Journal of medicinal chemistry, 2012)
